High-throughput results from PubChem BioAssay.
b-catenin transl: modulators of beta-catenin nuclear translocation, primary screen, imaging, HeLa cells, immunofluorescence, high-content. nuclear translocation activity, % at 5 µM. actives 0.3% (n = 190,000);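 active means nuclear translocation activity above 50% at 5 µM, with a well cell count of 50 or more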;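 further: per-cell ratio of nuclear to cytoplasmic median beta-catenin stain intensity; plate controls were DMSO negative control for no effect and GSK-3 inhibitor IX positive control for full effect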
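Test system: human HeLa cells, endogenous beta-catenin. Times: 24 h compound exposure, 37°C. Measured by: beta-catenin immunofluorescence imaging with DAPI.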
Ba/F3 V617F tox: reduced viability of JAK2V617F-dependent Ba/F3 cells, primary screen, JAK2V617F inhibitor project, cell-based, Ba/F3 EpoR-JAK2V617F, luminescence. ATP luminescence. inhibition, % at 5.6 µM. actives 1.1% (n = 220,000);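 active means inhibition above the campaign mean plus 3 SD over all tested compounds, cut at about 24% in these data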;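 further: cytokine-independent growth of Ba/F3 cells driven by EpoR plus mutant JAK2; 0% = DMSO-treated cells and 100% = JAK inhibitor I control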
IEC-6 cytotox: cytotoxicity in IEC-6 intestinal epithelial cells, primary screen, cytotoxicity control for KLF5 inhibitor project, cell-based, luminescence | actives 0.78% (n = 290,000) | inhibition, % at 5 µM | IEC-6 cytotoxicity, luminescence viability; in the data active means inhibition above about 22%;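 further: 0% = plate median of test compound wells and 100% = cytotoxic reference compound wells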
BaF3 tox: parental Ba/F3 cell viability inhibition, counter-screen for JAK2V617F inhibitor project, murine pro-B, CellTiter-Glo luminescence | CellTiter-Glo ATP luminescence | inhibition, % at 5.6 µM | actives 1.1% (n = 220,000) | AID 1486, 2009;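 active means inhibition above a per-campaign cutoff, the mean inhibition of all tested compounds plus 3 SD, cut at about 27% in these data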;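 further: 0% = DMSO wells and 100% = JAK Inhibitor I control wells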
MT stabilizer: microtubule stabilizers in HeLa cells, primary screen, imaging, high-content imaging. actives 0.83% (n = 200,000). % tubulin-high responders, % at 10 µM. HeLa tubulin immunostaining HCS, 24 h; share of cells brighter than vehicle mean+2SD;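 active means plate Z-score above 3 for both tubulin-high and condensed-nucleus cell shares, with cell loss under 80%, at 10 µM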;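 further: anti alpha tubulin signal scored within the nucleus-defined area of each cell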
KLF5 inhibitor: KLF5 expression inhibitors, primary screen, DLD-1 cells, luminescence. DLD-1 KLF5 promoter-luciferase reporter. inhibition, % at 5 µM. actives 0.23% (n = 290,000). AID 1700, 2009;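 active means inhibition above a per-plate limit of that plate's mean compound inhibition plus 3 SD, cut at about 60% in these data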;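 further: 0% = DMSO wells and 100% = LY294002 at 200 µM; higher means less KLF5 promoter-driven luciferase light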
* hit, by the source's call. This is a sample that favours compounds with a hit; in the whole collection about 2.1% have one here.

Results for O=c1c2cccc3c2c(nn1CN1CCOCC1)-c1ccccc1-3 ?
b-catenin transl: 4; Ba/F3 V617F tox: 6; IEC-6 cytotox: 13; BaF3 tox: 28*; MT stabilizer: 34; KLF5 inhibitor: -19

What do the screens show for `Cc1ccc2nc(SCC(=O)N/N=C/c3ccc(C(=O)O)cc3)cc(C)c2c1`?
IEC-6 cytotox: 6; KLF5 inhibitor: -14

How did Cc1nc2ccccc2n1CC(=O)NC(C)C1CC2CCC1C2 (centres undefined) do in these assays?
b-catenin transl: 2; Ba/F3 V617F tox: 40*; IEC-6 cytotox: 4; BaF3 tox: 49*; MT stabilizer: 5; KLF5 inhibitor: -4

How did N/C(=N\OC(=O)c1ccccc1[N+](=O)[O-])c1ccccn1 do in these assays?
b-catenin transl: 0; Ba/F3 V617F tox: 0; IEC-6 cytotox: 5; BaF3 tox: 37*; MT stabilizer: 5; KLF5 inhibitor: -133

How did O=C(CN(Cc1ccco1)C(=O)CNS(=O)(=O)c1ccc(Cl)cc1)NCc1ccco1 do in these assays?
IEC-6 cytotox: -6; KLF5 inhibitor: -24

Results for Cc1ccccc1OCC(=O)NCCNC(=O)c1ccncc1 ?
IEC-6 cytotox: -11; KLF5 inhibitor: 1

What do the screens show for `CCN(CC1COc2ccccc2O1)C(=S)Nc1ccc(F)cc1` (centres undefined)?
b-catenin transl: 3; Ba/F3 V617F tox: 34*; IEC-6 cytotox: -8; BaF3 tox: 31*; MT stabilizer: 1; KLF5 inhibitor: -25

How did CCC(C)(C)NC(=O)/C=C/c1cccs1 do in these assays?
b-catenin transl: -2; Ba/F3 V617F tox: 1; IEC-6 cytotox: -4; BaF3 tox: -1; MT stabilizer: 8; KLF5 inhibitor: 3

What do the screens show for `S=C(Nc1ccccc1)Nc1nc2ccccc2n1CCOc1ccccc1`?
b-catenin transl: 2; Ba/F3 V617F tox: -3; IEC-6 cytotox: 1; BaF3 tox: 2; MT stabilizer: 30*; KLF5 inhibitor: -27

What do the screens show for `COc1cc(O)c(/C=N/NC(=O)c2ccncc2)c(OC)c1[N+](=O)[O-]`?
b-catenin transl: -1; Ba/F3 V617F tox: 1; IEC-6 cytotox: 1; BaF3 tox: 5; MT stabilizer: 5; KLF5 inhibitor: -3

Results for CCOC(=O)C(C)Sc1nc(-c2cccs2)ccc1C#N (centres undefined) ?
b-catenin transl: 1; Ba/F3 V617F tox: -5; IEC-6 cytotox: 6; BaF3 tox: 4; MT stabilizer: 44*; KLF5 inhibitor: -13

Results for O=C(C[n+]1cc(Br)cc(Br)c1)c1cccc([N+](=O)[O-])c1 ?
b-catenin transl: -1; Ba/F3 V617F tox: 0; IEC-6 cytotox: 2; BaF3 tox: 2; MT stabilizer: 3; KLF5 inhibitor: -14

What do the screens show for `S=c1[nH]nc(CSc2nc3ccccc3s2)n1C1CCCCC1`?
b-catenin transl: -2; Ba/F3 V617F tox: -5; IEC-6 cytotox: 5; BaF3 tox: 1; MT stabilizer: 2; KLF5 inhibitor: 12

What do the screens show for `COc1ccc(/C=N/NC(=O)c2cc3cc(OC)c(OC)cc3[nH]2)cc1`?
IEC-6 cytotox: -9; KLF5 inhibitor: -34

How did CC1(c2ccc(Cl)cc2Cl)OCC(Cn2ccnc2)O1 (centres undefined) do in these assays?
b-catenin transl: 2; Ba/F3 V617F tox: 0; IEC-6 cytotox: 2; BaF3 tox: 95*; MT stabilizer: 36*; KLF5 inhibitor: -17

How did CCCC1(CCC)C(=O)NC(=NCCc2ccc(OC)c(OC)c2)NC1=O do in these assays?
b-catenin transl: -1; Ba/F3 V617F tox: -1; IEC-6 cytotox: 6; BaF3 tox: 2; MT stabilizer: 6; KLF5 inhibitor: 9

Results for CCOc1ccc(/C=N/NC(=O)Cn2ccnc2C)cc1 ?
b-catenin transl: 1; Ba/F3 V617F tox: 4; IEC-6 cytotox: 4; BaF3 tox: 1; KLF5 inhibitor: 2

Results for Cc1sc2nc(SCC(=O)C(C)(C)C)n(Cc3ccco3)c(=O)c2c1C ?
b-catenin transl: 4; Ba/F3 V617F tox: -3; IEC-6 cytotox: 7; BaF3 tox: -1; MT stabilizer: 35*; KLF5 inhibitor: 4

What do the screens show for `Cc1cc(NC(=O)CSc2ccccc2)no1`?
b-catenin transl: -3; Ba/F3 V617F tox: 1; IEC-6 cytotox: 0; BaF3 tox: 6; MT stabilizer: 3; KLF5 inhibitor: -16

What do the screens show for `Cc1ccc(C)c(N2C(=O)CC(Cc3ccc(Br)cc3)C2=O)c1` (centres undefined)?
IEC-6 cytotox: 3; KLF5 inhibitor: -12

What do the screens show for `C=CC[n+]1c(/C=C/c2ccc(OC(C)=O)c(OC)c2)ccc2ccccc21`?
IEC-6 cytotox: 1; KLF5 inhibitor: -16

Results for CN1/C(=C\C(=O)COC(=O)c2ccc(O)cc2)C(C)(C)c2ccccc21 ?
b-catenin transl: 0; Ba/F3 V617F tox: -2; IEC-6 cytotox: -3; BaF3 tox: 8; KLF5 inhibitor: -12

How did Cc1c(C(=O)C(=O)N2c3ccc(F)cc3CCC2C)c2ccccc2n1C (centres undefined) do in these assays?
b-catenin transl: 68*; Ba/F3 V617F tox: -2; IEC-6 cytotox: 6; BaF3 tox: 7; MT stabilizer: 6; KLF5 inhibitor: 7

Results for COc1cc(C(=O)N2CCN(c3ccc(C)cc3C)CC2)cc(OC)c1OC ?
b-catenin transl: 27; Ba/F3 V617F tox: 37*; IEC-6 cytotox: 42*; BaF3 tox: 44*; MT stabilizer: 27*; KLF5 inhibitor: 29

Results for Cc1ccccc1N1CCN(C2=NC(=O)/C(=C\c3cccs3)S2)CC1 ?
b-catenin transl: 0; Ba/F3 V617F tox: 2; IEC-6 cytotox: 0; BaF3 tox: 9; MT stabilizer: 9.4*; KLF5 inhibitor: -36

What do the screens show for `N#C/C(=C\c1ccc(Cl)cc1)c1nc2ncccc2[nH]1`?
b-catenin transl: 21; Ba/F3 V617F tox: -5; IEC-6 cytotox: -7; BaF3 tox: 3; MT stabilizer: 42*; KLF5 inhibitor: -8

What do the screens show for `CC(NS(=O)(=O)c1ccc2c(c1)C(=O)c1cc(S(=O)(=O)NC(C)C(=O)O)ccc1-2)C(=O)O` (centres undefined)?
IEC-6 cytotox: -3; KLF5 inhibitor: -12

What do the screens show for `Cc1c(C(C)C)c(=O)n(-c2ccc(S(=O)(=O)NCc3ccccc3)cc2)n1C`?
b-catenin transl: 2; Ba/F3 V617F tox: 42*; IEC-6 cytotox: 6; BaF3 tox: 72*; MT stabilizer: 3; KLF5 inhibitor: -21

What do the screens show for `S=C(Nc1ccccc1)Nc1ccc(Cl)cn1`?
b-catenin transl: -3; Ba/F3 V617F tox: 2; IEC-6 cytotox: 11; BaF3 tox: 4; MT stabilizer: 4; KLF5 inhibitor: -53
